Arr AP2 block = inhibitors of beta-arrestin/AP2 binding, primary screen, biochemical, GPCR trafficking, flow cytometry; beta-arrestin 1 C-terminal peptide binding to AP2 beta2-adaptin appendage (human); actives 0.31% (n = 340,000); AID 504490, 2011; FITC-arrestin peptide / GST-AP2 beads; AP2 beta2 appendage carries R879A mutation; inhibition, % at 10 µM;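 active = inhibition above a set limit, near 3 SD of compounds lacking own fluorescence, cut at about 54% in these data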;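 note: plate controls were DMSO wells for no effect and 5 µM unlabelled arrestin peptide for full effect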
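Test system: GST-tagged AP2 beta2-adaptin appendage (R879A) on 4 µm glutathione beads; also added: fluorescein-tagged arrestin peptide at 50 nM final; timing: 12 min plus 1 h, RT; signal: flow cytometry, FL1 (488/535 nm); read-out: percent drop in bead-associated FITC signal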
ADAM17 inh = ADAM17 inhibitors, primary screen, biochemical, QFRET; actives 0.83% (n = 370,000); AID 720648, 2013; recombinant ADAM17, EDANS/DABCYL FRET peptide cleavage; Disintegrin and metalloproteinase domain-containing protein 17 (Homo sapiens), P78536; inhibition, % at 6.95 µM;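 active = inhibition above the mean of compounds lying between control limits plus 3 SD, set per campaign, cut at about 8.5% in these data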;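 note: 0% = DMSO-only wells as the low control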
FAS-TE inh = FAS thioesterase domain inhibitors, primary screen, biochemical, fluorescence intensity, uHTS. recombinant FAS-TE, OMFH fluorogenic substrate, fluorescence endpoint. inhibition, % at 15 µM. actives 0.67% (n = 360,000);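 active = compounds whose normalised, plate-corrected inhibition of enzyme fluorescence in the single-dose primary screen is 50% or more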;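 note: 0% = DMSO with enzyme and 100% = substrate without enzyme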
NRP1-CendR mod = modulators of CendR peptide binding to NRP-1, primary screen, biochemical, fluorescence polarization, uHTS; Neuropilin-1 (Homo sapiens), O14786; FAM-RPARPAR peptide binding to NRP-1; inhibition, % at 25 µM; actives 0.85% (n = 360,000);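 active = inhibition or corrected inhibition above about 18%, plus a signal ratio from 0.5 to 1.5, limit read from the data, passing the limit was not always enough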
Target sequence (O14786 whole entry, looked up): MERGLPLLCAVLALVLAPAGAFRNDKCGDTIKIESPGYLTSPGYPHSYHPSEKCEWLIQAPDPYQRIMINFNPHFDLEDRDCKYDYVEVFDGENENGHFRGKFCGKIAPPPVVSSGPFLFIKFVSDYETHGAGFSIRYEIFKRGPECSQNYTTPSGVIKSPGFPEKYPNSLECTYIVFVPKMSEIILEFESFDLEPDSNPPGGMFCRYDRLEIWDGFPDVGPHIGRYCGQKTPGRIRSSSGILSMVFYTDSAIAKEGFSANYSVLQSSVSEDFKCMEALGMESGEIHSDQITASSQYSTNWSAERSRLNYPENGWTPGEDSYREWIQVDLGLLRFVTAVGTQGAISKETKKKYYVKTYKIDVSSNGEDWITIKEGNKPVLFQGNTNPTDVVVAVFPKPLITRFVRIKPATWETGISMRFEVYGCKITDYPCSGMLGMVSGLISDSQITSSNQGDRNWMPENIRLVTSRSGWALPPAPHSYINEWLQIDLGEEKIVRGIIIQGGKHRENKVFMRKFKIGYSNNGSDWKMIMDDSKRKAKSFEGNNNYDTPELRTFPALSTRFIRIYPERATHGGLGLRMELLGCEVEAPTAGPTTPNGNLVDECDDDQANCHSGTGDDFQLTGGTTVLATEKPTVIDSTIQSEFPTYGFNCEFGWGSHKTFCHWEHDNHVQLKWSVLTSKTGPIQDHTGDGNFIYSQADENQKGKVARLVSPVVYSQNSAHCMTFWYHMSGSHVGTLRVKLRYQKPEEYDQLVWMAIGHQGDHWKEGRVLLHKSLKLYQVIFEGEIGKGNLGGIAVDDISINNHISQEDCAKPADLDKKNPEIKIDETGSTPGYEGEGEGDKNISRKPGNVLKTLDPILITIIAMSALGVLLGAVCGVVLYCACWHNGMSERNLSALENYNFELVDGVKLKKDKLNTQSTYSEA
ADAM10 inh = human ADAM10 inhibitors, primary screen, biochemical, QFRET, HTS | inhibition, % at 7 µM | Disintegrin and metalloproteinase domain-containing protein 10 (Homo sapiens), O14672 | recombinant ADAM10, EDANS/DABCYL FRET peptide cleavage, 3 h | actives 0.62% (n = 370,000);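 active = inhibition above a per-campaign cutoff equal to the mean of compounds falling between control-based bounds plus 3 SD, cut at about 20% in these data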;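 note: 0% = DMSO wells while the 100% control is not disclosed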
CaV13 FRET inh = Primary screen for inhibitors of IQ motif and Ca2+-dependent inactivation inhibitor domain binding in CACNA1D, Förster resonance energy transfer in living cells, …; HEK cells, CFP/YFP FRET ICDI-IQ, plate reader, 10 min; percent FRET-ratio fall versus neutral wells; inhibition, % at 12.3 µM; actives 0.098% (n = 340,000);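 active = mean replicate inhibition of at least 30% and at least 1% of replicates passing that level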;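 note: 0% = median of the neutral control wells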
FAS-TE conf = FAS thioesterase domain inhibitors, confirmation, biochemical, fluorescence intensity, single concentration | shares compounds with FAS-TE inh | recombinant FAS-TE, OMFH fluorogenic substrate | inhibition, % at 15 µM | actives 45% (n = 2,300);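 active = compounds inhibiting the enzyme by at least 50% at 15 µM in any one of the replicates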;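 note: 0% = enzyme with DMSO only and 100% = wells lacking enzyme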
An asterisk follows results filed as active; i = inactive; · = not tested or not shown. Shown are actives, neighbours in structure and some others; about 2.9% of the full set was active somewhere.

SMILES	Arr AP2 block	ADAM17 inh	FAS-TE inh	NRP1-CendR mod	ADAM10 inh	CaV13 FRET inh	FAS-TE conf
CC(=O)N1c2ccc(S(=O)(=O)N3CCC(C(=O)Nc4cc(C)cc(C)c4)CC3)cc2CC1C (centres undefined)	-5	-4	13	6	-4	-7	·
O=S(=O)(Nc1ccc(-c2csc(-c3ccccc3)n2)cc1)c1ccccc1	-2	5	59*	-5	13	-5	44*
COC(=O)[C@H](CC(C)C)N1Cc2nnn(Cc3ccccc3)c2-c2cc(F)ccc2S1(=O)=O	·	5	·	·	13	·	·
CCOC1=C2CN(S(=O)(=O)c3ccc(C)cc3)[C@@H](c3cccs3)C[C@H]2[C@H]2C(=O)N(c3ccccc3)C(=O)[C@H]2C1	·	-2	78*	19	-4	-6	22
O=C(COc1ccc2c(-c3ccccc3)cc(=O)oc2c1)N[C@@H](Cc1c[nH]c2ccc(O)cc12)C(=O)O	17	-1	74*	-25	-5	·	70*
CCOC(=O)CC[C@@]1(C(=O)OCC)C[C@@H](CC(=O)N2CCCC2)C(=O)N2CCCC=C21	·	4	·	·	-2	·	·
CCC(C(=O)NCCc1ccc(S(N)(=O)=O)cc1)c1ccccc1 (centres undefined)	37	-6	-8	-1	3	-5	·
COc1ccc(CCN2C(=O)c3ccccc3C2c2nnnn2Cc2ccccc2)cc1OC (centres undefined)	·	0	-7	-7	1	-8	·
COc1ccc(NS(=O)(=O)c2cccc(C(=O)N3CCN(c4ccccc4O)CC3)c2)cc1	-3	5	4	2	6	·	·
COC(=O)C1CCN(C2CN(Cc3ccc([N+](=O)[O-])cc3)S(=O)(=O)C2)CC1 (centres undefined)	·	0	15	18	-3	·	·
CCc1ccc([C@H]2C[C@H]3[C@H]4C(=O)N(c5ccccc5)C(=O)[C@H]4CC(=O)[C@@H]3CN2S(=O)(=O)c2ccc(C)cc2)cc1	·	4	74*	3	17	-5	13
CC(Oc1cccc([N+](=O)[O-])c1)C(=O)NCCC1=CCCCC1 (centres undefined)	2	-2	72*	2	-2	-6	38
O=S(=O)(Cc1ccc(Cl)cc1)NCC1CCCO1 (centres undefined)	13	0	-7	2	11	-5	·
O=[N+]([O-])c1ccc(-c2nc(NCC3CCCO3)c3ccccc3n2)cc1 (centres undefined)	-3	-2	60*	-8	0	-5	16
COc1ccc(CCNC(=O)c2ccc(Cl)c(S(=O)(=O)N3CCCCCC3)c2)cc1	-5	2	26	-2	1	-3	·
CN1C(=O)/C(=C\c2cc(N=Nc3ccccc3)ccc2O)SC1=S	23	2	66*	1	7	·	38*
O=C(CCc1ccccc1)OCC(=O)c1cccc([N+](=O)[O-])c1	2	-1	56*	2	0	-7	57*
O=C(NCCCCc1ccccc1)c1cccc([N+](=O)[O-])c1	15	-2	54*	-15	-7	2	65*
Cc1ccc(Cn2c(C3CCCN3c3nc(-c4ccc(F)cc4)cs3)nc3cc(C(=O)NCCCO)ccc32)cc1 (centres undefined)	1	4	-2	-1	9	-6	·
O=C(Nc1cccc(S(=O)(=O)N2CCOCC2)c1)c1cn(-c2ccccc2)nc1-c1ccc(F)cc1	24	1	41	-9	13	-3	·
OCCCn1c(C2CCCN2c2nc(-c3ccc(F)cc3)cs2)nc2cc(Cl)c(N3CCCCC3)cc21 (centres undefined)	3	-4	8	-26	2	-5	·
CCn1c(=N)c(S(=O)(=O)c2ccccc2)cc2c(=O)n3ccccc3nc21	10	-57	55*	-19	-161	33*	35

Assay outcomes: PubChem BioAssay, several laboratories
